High-throughput results (PubChem BioAssay)
OX1R antag-1: antagonists of human orexin 1 receptor (OX1R) | inhibition, % at 6.6 µM | actives 1.8% (n = 330,000) | AID 485270, 2010 | OX1R-expressing cells, FRET antagonist read-out; in the data active means inhibition mostly above about 38%, no sharp cut-off; inactive means mostly below about 40%
Target sequence (O43613 whole entry, looked up): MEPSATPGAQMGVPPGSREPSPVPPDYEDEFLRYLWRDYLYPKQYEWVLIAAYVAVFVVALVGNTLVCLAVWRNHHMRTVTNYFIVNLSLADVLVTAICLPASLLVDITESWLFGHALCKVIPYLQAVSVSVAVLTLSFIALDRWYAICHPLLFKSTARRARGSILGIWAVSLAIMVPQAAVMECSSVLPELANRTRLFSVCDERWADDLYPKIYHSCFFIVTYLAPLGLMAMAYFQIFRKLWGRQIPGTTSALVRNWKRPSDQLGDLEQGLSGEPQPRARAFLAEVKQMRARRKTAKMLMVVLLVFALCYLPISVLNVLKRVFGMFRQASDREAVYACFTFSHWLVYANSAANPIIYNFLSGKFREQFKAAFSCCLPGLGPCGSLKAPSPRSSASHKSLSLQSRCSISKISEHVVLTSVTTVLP
TAAR1 antag: human TAAR1 antagonists, primary screen, Fluo-8 calcium fluorescence, CHO RD-HGA16 cells; Trace amine-associated receptor 1 (Homo sapiens), Q96RJ0; actives 1.5% (n = 360,000); inhibition, % at 3 µM; antagonist; AID 624466, 2012;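 active means inhibition above a per-plate cutoff, the mean inhibition of test compounds on that plate plus 3 SD, cut at about 49% in these data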
Target sequence (Q96RJ0 whole entry, looked up): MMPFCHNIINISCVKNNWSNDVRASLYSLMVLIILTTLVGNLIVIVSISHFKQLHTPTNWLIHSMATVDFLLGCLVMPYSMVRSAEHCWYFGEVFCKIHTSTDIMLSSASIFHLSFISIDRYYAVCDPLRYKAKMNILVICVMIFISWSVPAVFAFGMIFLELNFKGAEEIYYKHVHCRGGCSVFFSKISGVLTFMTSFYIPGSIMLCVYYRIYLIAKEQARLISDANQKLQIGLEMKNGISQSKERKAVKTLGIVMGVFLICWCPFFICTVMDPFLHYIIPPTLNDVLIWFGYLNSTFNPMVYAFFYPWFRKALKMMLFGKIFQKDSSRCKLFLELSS
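Material: RD-HGA16 CHO cells with stable hTAAR1 and Gα16; Dosing: single nominal final test compound concentration of 3 µM; Schedule: seeding 17-24 h prior, 75-min 37 °C, 30-min RT dye loading; Detection: kinetic Fluo-8 calcium fluorescence measurement; Measure: % inhibition from peak post-agonist over basal fluorescence ratio; Benchmarks: vehicle and agonist controls.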
CHO parental Ca: ATP-evoked calcium signal inhibitors, parental CHO, primary screen, counter-screen for OX1R antagonist project, cell-based, fluorescence, Fluo-8 calcium dye. parental CHO-K1, ATP-induced calcium, Fluo-8 fluorescence. inhibition, % at 5.6 µM. actives 0.63% (n = 330,000). AID 463079, 2010;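 active means inhibition above that plate's mean sample inhibition plus 3 SD, cut at about 26% in these data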
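material = parental CHO cells | also added = ATP as calcium-mobilizing challenge | dosing = single point at 5.6 µM | detection = intracellular calcium via Fluo-8 no-wash fluorescent dye | read-out = % inhibition | benchmarks = low control ATP plus DMSO, high control DMSO only | repeats = one well per compound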
OX1R antag-2: OX1R (HCRTR1) antagonists, primary screen, fluorescence, CHO/OX1R cells, Fluo-8 calcium, orexin A. AID 434989, 2010. Fluo-8 calcium fluorescence. actives 0.43% (n = 330,000). inhibition, % at 5 µM;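 active means inhibition above its plate's threshold, mean inhibition of all tested compounds on the plate plus 3 SD, cut at about 37% in these data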
TAAR1 agonist: human TAAR1 agonists, primary screen, Fluo-8 calcium fluorescence, CHO RD-HGA16 cells; AID 624467, 2012; Trace amine-associated receptor 1 (Homo sapiens), Q96RJ0; vehicle wells 0%, saturating PEA agonist 100%; activation, % at 3 µM; actives 0.99% (n = 360,000);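 active means activation above the mean activation of all test compounds in the run plus 3 SD, cut at about 38% in these data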
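System: CHO-derived RD-HGA16 cells with stable Gα16 and human TAAR1 / Times: 17-24 h plating, Fluo-8 75 min 37 °C, 30 min RT / Technique: calcium-sensitive Fluo-8 signal, excitation 470-495, emission 515-575 nm / Measure: % activation relative to PEA EC100 response / Benchmarks: DMSO and PEA EC100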
TAAR1 nonsel count: nonselective antagonists in TAAR1 counter-screen cells, counter-screen for hTAAR1 antagonist project, cell-based, fluorescence, calcium. actives 77% (n = 2,400). inhibition, % at 3 µM. shares compounds with TAAR1 antag. counterscreen cell line, antagonist mode; in the data active means inhibition above about 22%;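 further: CHO-Ga16 host cells stimulated with ATP at an EC80 level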
TAAR1 ant conf: human TAAR1 antagonists, retest of hits, confirmation, cell-based, fluorescence | TAAR1-expressing cells, fluorescence antagonist read-out | actives 40% (n = 2,400) | shares compounds with TAAR1 antag | inhibition, % at 3 µM; in the data active means inhibition above about 49%;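 further: CHO-Ga16 host cells challenged with agonist PEA near its EC80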
Ga16 nonsel ag: calcium activation in Ga16-expressing cells, counter-screen for TAAR1 antagonist project, cell-based, fluorescence; shares compounds with TAAR1 antag; agonist counterscreen; activation, % at 3 µM; actives 18% (n = 2,400); AID 651953, 2012; in the data active means activation above about 12%
TAAR1 ag counter: TAAR1 activation by candidate antagonists – cell-based, fluorescence, counter-screen for TAAR1 antagonist project; shares compounds with TAAR1 antag; hTAAR1 cell line, agonist mode; activation, % at 3 µM; actives 2% (n = 2,400); AID 651955, 2012; in the data active means activation above about 37%;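 further: CHO cells stably expressing TAAR1 with calcium dye readout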
Of the large screens only hits and unclear results are named; the others gave an inactive call (follow-up assays come after a bar, where shown). Only some compounds are listed: those with a hit (about 3.9% of all), similar ones and a draw of the others.

CC(=O)c1cccc(NC(=O)c2ccc(-c3ccccc3[N+](=O)[O-])o2)c1	OX1R antag-1 68.8, TAAR1 antag 61.8 | TAAR1 nonsel count 24.0 | TAAR1 ant conf inactive | Ga16 nonsel ag 17.9 | TAAR1 ag counter inactive
Cc1ccc(NS(=O)(=O)c2cc(Br)cnc2N)c(Cl)c1	none
COc1ccc(NC(=O)c2cc(-c3ccccn3)nc3ccccc23)cc1S(=O)(=O)N(C)C	TAAR1 antag 69 | TAAR1 nonsel count 25 | TAAR1 ant conf inactive | Ga16 nonsel ag inactive | TAAR1 ag counter inactive
COc1ccc2cc3cc(C(=O)NCCN4CCN(Cc5ccccc5)CC4)oc3nc2c1	none
Nc1ccc(C#Cc2ccc3oc4ccccc4c(=O)c3c2)cc1	TAAR1 antag 68.1 | TAAR1 nonsel count inactive | TAAR1 ant conf inactive | Ga16 nonsel ag inactive | TAAR1 ag counter inactive
CC1CCCN(S(=O)(=O)c2cccc(C(=O)NCCCN3CCCC3=O)c2)C1 (stereo unspecified)	none (no result: OX1R antag-1, CHO parental Ca, OX1R antag-2)
O=C1NC(=S)S/C1=C\c1cc(Cl)ccc1Cl	none (no result: OX1R antag-1, CHO parental Ca, OX1R antag-2)
CCOC(=O)C1=C(COC(=O)Cc2ccc(Cl)cc2)NC(=O)NC1C (stereo unspecified)	TAAR1 antag 60.2 | TAAR1 nonsel count 24.6 | TAAR1 ant conf inactive | Ga16 nonsel ag inactive | TAAR1 ag counter inactive
COC(=O)Cn1c(C(=O)N2CCCC2)cc2c1C[C@H]1CN(C(=O)c3ccccc3)[C@@](Cc3ccc(OC)cc3)(C(=O)OC)[C@@H]21	none (no result: OX1R antag-1, CHO parental Ca, OX1R antag-2)
Cc1ccc(OCC(=O)Nc2cccc(-c3nnc(-c4ccccc4)o3)c2)cc1	TAAR1 antag 68.7 | TAAR1 nonsel count 35.4 | TAAR1 ant conf 64.8 | Ga16 nonsel ag inactive | TAAR1 ag counter inactive
CC1CCN(C(=O)c2ccc3c(c2)C(=O)c2ccccc2-3)CC1	none (no result: OX1R antag-1, CHO parental Ca, OX1R antag-2)
CCOC(=O)C1=C(COC(=O)/C=C/c2cccc([N+](=O)[O-])c2)NC(=O)NC1C (stereo unspecified)	TAAR1 antag 58.4 | TAAR1 nonsel count inactive | TAAR1 ant conf 56.3 | Ga16 nonsel ag 14.7 | TAAR1 ag counter inactive
COc1ccc(Nc2ccc(N3C(=O)CCCC3=O)cc2[N+](=O)[O-])cc1OC	none
CN(CC(=O)Nc1ccc(F)cc1)C(=O)c1cc(-c2cccs2)nn1-c1ccccc1	TAAR1 antag 69.1 (no result: OX1R antag-1, CHO parental Ca, OX1R antag-2) | TAAR1 nonsel count 27.7 | TAAR1 ant conf inactive | Ga16 nonsel ag inactive | TAAR1 ag counter inactive
COc1ccc(NC(=O)c2nc(S(=O)(=O)Cc3cccc(C)c3)ncc2Cl)c(OC)c1	none
COC(=O)[C@]12C[C@H](CC(=O)NCCCN3CCCC3=O)C(=O)N(Cc3ccc4c(c3)OCO4)C1=C[C@H](C(C)(C)C)O[C@@H]2C	none (no result: OX1R antag-1, CHO parental Ca, OX1R antag-2)
O=C(N/N=C/c1sc(=O)n(Cc2ccc(Br)cc2)c1Cl)c1ccco1	TAAR1 antag 81.2 | TAAR1 nonsel count 39.0 | TAAR1 ant conf 77.3 | Ga16 nonsel ag 17.0 | TAAR1 ag counter inactive
Cc1noc(C)c1C(=O)Nc1nc(-c2ccc([N+](=O)[O-])cc2)cs1	TAAR1 antag 57 | TAAR1 nonsel count 37 | TAAR1 ant conf inactive | Ga16 nonsel ag inactive | TAAR1 ag counter inactive
CCN(CC)S(=O)(=O)c1ccc(/C=C/C(=O)Nc2cccc(F)c2)cc1	TAAR1 antag 58 | TAAR1 nonsel count 39 | TAAR1 ant conf 62 | Ga16 nonsel ag inactive | TAAR1 ag counter inactive
CC(=O)Nc1nc2n(n1)C(c1ccccc1)C=C(c1ccccc1)N2 (stereo unspecified)	none (no result: TAAR1 antag, TAAR1 agonist)
CCO[C@@H]1OC(C(=O)NCc2nc3ccccc3[nH]2)=C[C@H](c2csc3ccccc23)[C@H]1CCCO	TAAR1 antag 53.4 | TAAR1 nonsel count 30.4 | TAAR1 ant conf inactive | Ga16 nonsel ag inactive | TAAR1 ag counter inactive
CC(C)NC(=O)N[C@H]1CC[C@H](CC(=O)NCc2ccc(Oc3ccccc3)cc2)O[C@@H]1CO	none (no result: OX1R antag-1, CHO parental Ca, OX1R antag-2)
COC(=O)c1ccc(CSc2nc3c(c(=O)[nH]2)CCC3)cc1	none (no result: OX1R antag-1, CHO parental Ca, OX1R antag-2)
O=C(Nc1ccc2c(c1)CCCN2C(=O)c1cccs1)c1cccc(F)c1	TAAR1 antag 69 | TAAR1 nonsel count 29 | TAAR1 ant conf inactive | Ga16 nonsel ag inactive | TAAR1 ag counter inactive
O=C1c2ccccc2S(=O)N1c1cccc(F)c1 (stereo unspecified)	none (no result: OX1R antag-1, CHO parental Ca, OX1R antag-2)
O=C(COC(=O)c1ccccc1Nc1ccc(SC(F)F)cc1)NCc1ccco1	TAAR1 antag 52 | TAAR1 nonsel count inactive | TAAR1 ant conf inactive | Ga16 nonsel ag inactive | TAAR1 ag counter inactive
CCCCN(C(=O)c1ccc(S(=O)(=O)N2CCC(C)CC2)cc1)C1CCS(=O)(=O)C1 (stereo unspecified)	none
C#CCNC(=O)C[C@H]1C[C@@]2(C(=O)OC)C(=C[C@H](C(C)(C)C)O[C@@H]2C)N(Cc2ccccc2)C1=O	none (no result: OX1R antag-1, CHO parental Ca, OX1R antag-2)
CCOc1ccc(C(=O)Nc2ccccc2N2CCN(C(=O)c3ccccc3)CC2)cc1[N+](=O)[O-]	TAAR1 antag 66.9 | TAAR1 nonsel count 24.9 | TAAR1 ant conf inactive | Ga16 nonsel ag inactive | TAAR1 ag counter inactive
Cc1cc(=O)oc2c3c(cc(OCC(=O)NCc4cccnc4)c12)OC(C)(C)CC3	none
Cc1ccc(C(=O)NCC(=O)OCC(=O)/C=C2\N(C)c3ccccc3C2(C)C)cc1C	TAAR1 antag 58.4 | TAAR1 nonsel count 29.2 | TAAR1 ant conf inactive | Ga16 nonsel ag inactive | TAAR1 ag counter inactive
Cc1ccc2nc(-c3ccccc3)cc(C(=O)N3CCN(c4ccccc4O)CC3)c2c1	TAAR1 antag 66 | TAAR1 nonsel count 33 | TAAR1 ant conf 51 | Ga16 nonsel ag inactive | TAAR1 ag counter inactive
Cc1ccc(OCCC(=O)OCC(=O)c2c(N)n(CC(C)C)c(=O)n(C)c2=O)cc1	none
COc1ccc([C@H]2CC(=O)C=C(c3cccc(Br)c3)C2)cc1OC	TAAR1 antag 64.4 | TAAR1 nonsel count inactive | TAAR1 ant conf inactive | Ga16 nonsel ag inactive | TAAR1 ag counter inactive
Nc1nc(-c2cc(O)ccc2[N+](=O)[O-])cc(-c2ccccc2)c1[N+](=O)[O-]	TAAR1 antag 48.9 (no result: OX1R antag-1, CHO parental Ca, OX1R antag-2) | TAAR1 nonsel count 24.0 | TAAR1 ant conf inactive | Ga16 nonsel ag inactive | TAAR1 ag counter inactive
COc1ccc(CCn2c(C)cc3c(c2=O)C(c2ccc4c(c2)OCO4)C(C#N)=C(N)O3)cc1OC (stereo unspecified)	TAAR1 antag 52.8 | TAAR1 nonsel count 28.6 | TAAR1 ant conf inactive | Ga16 nonsel ag inactive | TAAR1 ag counter inactive
CCOc1ccc(S(=O)(=O)N2CCC(C(=O)Nc3ccc(C)c(S(=O)(=O)N4CCOCC4)c3)CC2)cc1	none (no result: OX1R antag-1, CHO parental Ca, OX1R antag-2)
